Experimental data published in ChEMBL document CHEMBL1938291, “Activity of novel quinoxaline-derived chalcones on in vitro glioma cell proliferation” (Eur J Med Chem, 2012).
Converted amounts (≈) assume the structure as drawn. The source made the active and inactive calls. The rule behind the calls is not given here.

Assays:
C6 [1] = assay: Cytotoxicity against rat C6 cells at 5 ug/ml after 48 hrs by MTT assay; format: functional
Outline: (§1)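 MTT viability assay. C6 seeded at 1×10^3 cells/well in DMEM/5% FBS and U-138 MG in DMEM/15% FBS. Exposed to 0.1, 0.5, 1, 5, 10 μg/ml for 24, 48 or 72 h, or to AS605240 at 100 nM, 10 μM or 30 μM for 48 h. Vehicle 0.01% DMSO. Viability given as % of control, mean ± SEM of 3 experiments in triplicate. IC50 as geometric mean with 95% confidence limits.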

[2] = Cytotoxicity against human U138MG cells at 5 ug/ml after 48 hrs by MTT assay; format: functional, U138-MG; outline: as §1
C6 [3] = assay: Antiproliferative activity against rat C6 cells at 5 ug/ml after 24 to 72 hrs by hemocytometric analysis; format: functional
Outline: (§2)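 Cell-count proliferation assay. U-138 MG seeded at 1×10^4 cells/well in DMEM/15% FBS and C6 at 5×10^3 cells/well in DMEM/5% FBS, grown 24 h. Medium changed, then chalcones (0.1–10 μg/ml) or AS605240 (100 nM, 10 μM, 30 μM) added. Cells washed in Ca/Mg-free PBS, trypsin/EDTA-detached and counted in a Neubauer chamber. Inhibition versus control, mean ± SEM of 3 experiments in triplicate.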

C6 [4] = assay: Cytotoxicity against rat C6 cells at 0.1 to 0.5 ug/ml by MTT assay; format: functional, cell-based; conditions: TDE = time-dependent effect; outline: as §1
C6 [5] = assay: Antiproliferative activity against rat C6 cells at 0.1 to 0.5 ug/ml after 24 hrs by hemocytometric analysis; format: functional, cell-based; outline: as §2
U138-MG [6] = assay: Antiproliferative activity against human U138MG cells at 0.1 to 0.5 ug/ml by hemocytometric analysis; format: functional, cell-based; conditions: TDE = time-dependent effect; outline: as §2
U138-MG [7] = assay: Cytotoxicity against human U138MG cells at 0.1 to 0.5 ug/ml after 48 to 72 hrs by MTT assay; format: functional, cell-based; outline: as §1
[8] = Antiproliferative activity against human U138MG cells at 5 ug/ml after 24 to 72 hrs by hemocytometric analysis; format: functional, U138-MG; outline: as §2
C6 [9] = assay: Antiproliferative activity against rat C6 cells at 0.1 to 0.5 ug/ml by hemocytometric analysis; format: functional, cell-based; conditions: TDE = time-dependent effect; outline: as §2
C6 [10] = assay: Cytotoxicity against rat C6 cells at 0.1 to 0.5 ug/ml after 24 hrs by MTT assay; format: functional, cell-based; outline: as §1
C6 [11] = assay: Antiproliferative activity against rat C6 cells after 24 to 72 hrs by hemocytometric analysis; format: functional, cell-based; outline: as §2
U138-MG [12] = assay: Antiproliferative activity against human U138MG cells at 0.1 to 0.5 ug/ml after 48 to 72 hrs by hemocytometric analysis; format: functional, cell-based; outline: as §2
C6 [13] = assay: Cytotoxicity against rat C6 cells at 0.1 to 0.5 ug/ml after 48 to 72 hrs by MTT assay; format: functional, cell-based; outline: as §1
U138-MG [14] = assay: Cytotoxicity against human U138MG cells at 0.1 to 0.5 ug/ml by MTT assay; format: functional, cell-based; conditions: TDE = time-dependent effect; outline: as §1
C6 [15] = assay: Cytotoxicity against rat C6 cells after 48 hrs by MTT assay; format: functional, cell-based; conditions: C6, 48 h; outline: as §1
[16] = Antiproliferative activity against human U138MG cells after 24 to 72 hrs by hemocytometric analysis; format: functional, cell-based; conditions: U138-MG; outline: as §2
U138-MG [17] = assay: Cytotoxicity against human U138MG cells at 0.1 to 0.5 ug/ml after 24 hrs by MTT assay; format: functional, cell-based; outline: as §1
U138-MG [18] = assay: Antiproliferative activity against human U138MG cells at 0.1 to 0.5 ug/ml after 24 hrs by hemocytometric analysis; format: functional, cell-based; outline: as §2
C6 [19] = assay: Antiproliferative activity against rat C6 cells at 0.1 to 0.5 ug/ml after 48 to 72 hrs by hemocytometric analysis; format: functional, cell-based; outline: as §2
C6 [20] = assay: Antiproliferative activity against rat C6 cells at 2 ug/ml after 48 hrs by hemocytometric analysis; format: functional; conditions: C6, 48 h
Outline: (§3)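 Doxorubicin at 2 μg/mL for 48 h on C6 and U-138 MG cells. Proliferation measured as percentage inhibition.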

[21] = Antiproliferative activity against human U138MG cells at 2 ug/ml after 48 hrs by hemocytometric analysis; format: functional; conditions: U138-MG; outline: as §3
U138-MG [22] = assay: Antiproliferative activity against human U138MG cells at 100 nM after 48 by hemocytometric analysis; format: functional, cell-based; outline: as §2
[23] = Antiproliferative activity against human U138MG cells assessed as growth inhibition at 30 uM after 48 by hemocytometric analysis; format: functional; conditions: U138-MG, read-out: GI; outline: as §2
U138-MG [24] = assay: Cytotoxicity against human U138MG cells at 100 nM after 48 by MTT assay; format: functional, cell-based; outline: as §1
C6 [25] = assay: Cytotoxicity against rat C6 cells at 100 nM after 48 hrs by MTT assay; format: functional, cell-based; outline: as §1
C6 [26] = assay: Growth inhibition of rat C6 cells at 30 uM after 48 hrs by MTT assay; format: functional; conditions: C6, 48 h, read-out: GI; outline: as §1
C6 [27] = assay: Antiproliferative activity against rat C6 cells assessed as growth inhibition at 30 uM after 48 hrs by hemocytometric analysis; format: functional; conditions: C6, 48 h, read-out: GI; outline: as §2
C6 [28] = assay: Inhibition of PI3Kgamma-mediated Akt activation in rat C6 cells at 30 uM after 15 mins by flow cytometric analysis; format: cell-based
Outline: (§4)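 C6 cells (2×10^5/well) grown 24 h in 5% FBS DMEM, then serum-starved 24 h in 0.5% FBS. Treated with 5 μg/ml test compound or 30 μM AS605240 plus 5% FBS stimulus, 15 or 30 min. Cells trypsinized, fixed, permeabilized, stained 30 min with AKT antibody and read by flow cytometry. Controls: unstimulated, and 5% FBS plus 0.01% DMSO.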

[29] = Growth inhibition of human U138MG cells at 30 uM after 48 by MTT assay; format: functional; conditions: U138-MG, read-out: GI; outline: as §1
C6 [30] = assay: Inhibition of PI3Kgamma-mediated Akt activation in rat C6 cells at 30 uM after 30 mins by flow cytometric analysis; format: cell-based; outline: as §4
C6 [31] = assay: Antiproliferative activity against rat C6 cells at 100 nM after 48 hrs by hemocytometric analysis; format: functional, cell-based; outline: as §2
C6 [32] = assay: Inhibition of PI3Kgamma-mediated Akt activation in rat C6 cells at 5 ug/ml after 30 mins by flow cytometric analysis; format: cell-based; outline: as §4
C6 [33] = assay: Inhibition of PI3Kgamma-mediated Akt activation in rat C6 cells at 5 ug/ml after 15 mins by flow cytometric analysis; format: cell-based; outline: as §4
C6 [34] = assay: Cell cycle arrest in rat C6 cells assessed as accumulation at sub-G1/G0 phase after 12 hrs by flow cytometric analysis; format: functional, cell-based
Outline: (§5)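 C6 cells at 3×10^5 per well, in triplicate, given 0.1% DMSO vehicle or 2.5 μg/ml for 6, 12 or 24 h. Ethanol-fixed (70%), stained with propidium iodide/RNase/Triton, 10,000 cells acquired by flow cytometry. Results are relative cell numbers in sub-G1/G1, S and G2/M, from 6 independent experiments.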

C6 [35] = assay: Cell cycle arrest in rat C6 cells assessed as accumulation at sub-G1/G0 phase after 6 hrs by flow cytometric analysis; format: functional, cell-based; outline: as §5
C6 [36] = assay: Cell cycle arrest in rat C6 cells assessed as accumulation at sub-G1/G0 phase at 2.5 ug/ml after 24 hrs by flow cytometric analysis (reference value: 57.9%); format: functional; outline: as §5

SMILES	Imax (C6 [1]) [%]	Imax [2] [%]	Imax (C6 [3]) [%]	Activity (C6 [4])	Activity (C6 [5])	Activity (U138-MG [6])	Activity (U138-MG [7])	Imax [8] [%]	Activity (C6 [9])	Activity (C6 [10])	IC50 (C6 [11]) [µg/mL]	Activity (U138-MG [12])	Activity (C6 [13])	Activity (U138-MG [14])	IC50 (C6 [15]) [µg/mL]	IC50 [16] [µg/mL]	Activity (U138-MG [17])	Activity (U138-MG [18])	Activity (C6 [19])	also measured
O=C(/C=C/c1ccc2nccnc2c1)c1ccc([N+](=O)[O-])cc1	26	9																		
COc1ccc(C(=O)/C=C/c2ccc3nccnc3c2)c(OC)c1	52	42	67	tde	inactive	tde	Active	86	tde	inactive	1.53 (≈ 4.78 µM)	Active	Active	tde	4.6 (≈ 14.4 µM)	2.48 (≈ 7.74 µM)	inactive	inactive	Active	
COc1cccc2c1C(=O)c1c(O)c3c(c(O)c1C2=O)C[C@@](O)(C(=O)CO)C[C@@H]3O[C@H]1C[C@H](N)[C@H](O)[C@H](C)O1 [DOXORUBICIN]																				inhibition at 2 µg/mL (C6 [20]): 27%; inhibition at 2 µg/mL [21]: 31%
O=C(/C=C/c1ccc2nccnc2c1)c1ccc(Br)cc1	56	16													9.19 (≈ 27.1 µM)					
COc1ccc(C(=O)/C=C/c2ccc3nccnc3c2)cc1	53	34	90	tde	inactive	tde	Active	84	tde	inactive	2.19 (≈ 7.54 µM)	Active	Active	tde	4.42 (≈ 15.2 µM)	2.67 (≈ 9.2 µM)	inactive	inactive	Active	
O=C(/C=C/c1ccc2nccnc2c1)c1ccc2c(c1)OCO2	55	15													8.39 (≈ 27.6 µM)					
O=C1NC(=O)/C(=C/c2ccc3nccnc3c2)S1																				Activity (U138-MG [22]): inactive; inhibition of growth at 30 µM [23]: 10%; Activity (U138-MG [24]): inactive; Activity (C6 [25]): inactive; inhibition of growth at 30 µM (C6 [26]): 35%; inhibition of growth at 30 µM (C6 [27]): 73%; inhibition (C6 [28]): 31%; inhibition of growth at 30 µM [29]: 10%; inhibition (C6 [30]): 41%; Activity (C6 [31]): inactive
COc1ccc(OC)c(C(=O)/C=C/c2ccc3nccnc3c2)c1	50	36	85	tde	inactive	tde	Active	87	tde	inactive	1.35 (≈ 4.21 µM)	Active	Active	tde	2.66 (≈ 8.3 µM)	2.64 (≈ 8.24 µM)	inactive	inactive	Active	inhibition (C6 [32]): 46%; inhibition (C6 [33]): 60%; Activity (C6 [34]): Active; Activity (C6 [35]): Active; Activity (C6 [36]): 66.4%
COc1ccc(C(=O)/C=C/c2ccc3nccnc3c2)cc1OC	51	33	82	tde	inactive	tde	Active	84	tde	inactive	1 (≈ 3.12 µM)	Active	Active	tde	4.16 (≈ 13 µM)	2.29 (≈ 7.15 µM)	inactive	inactive	Active	
O=C(/C=C/c1ccc2nccnc2c1)c1ccccc1	60	21													4.63 (≈ 17.8 µM)					
